MC4R ag barr: MC4R agonists recruiting beta-arrestin, primary screen, cell-based, luminescence, agonist arm of biased-ligand search. actives 0.98% (n = 360,000). activation, % at 8.9 µM. AID 540308, 2011. U2OS MC4R beta-arrestin complementation; percent of melanotan II response, DMSO zero. Melanocortin receptor 4 (Homo sapiens), P32245;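 active = activation above a per-plate cutoff, the mean activation of sample wells on that plate plus 3 SD, cut at about 8% in these data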
Target sequence (P32245 whole entry, looked up): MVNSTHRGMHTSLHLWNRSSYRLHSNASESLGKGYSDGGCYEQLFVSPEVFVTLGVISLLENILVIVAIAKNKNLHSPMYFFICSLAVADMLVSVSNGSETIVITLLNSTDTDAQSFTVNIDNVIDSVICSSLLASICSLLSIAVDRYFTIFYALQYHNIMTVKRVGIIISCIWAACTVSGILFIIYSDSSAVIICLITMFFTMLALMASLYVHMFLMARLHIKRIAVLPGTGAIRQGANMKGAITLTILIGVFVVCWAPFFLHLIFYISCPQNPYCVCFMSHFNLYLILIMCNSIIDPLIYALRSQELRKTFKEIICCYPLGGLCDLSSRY
Rev-erbA mod: modulators of Rev-erb alpha DNA binding, primary screen, biochemical, FITC-DNA, fluorescence polarization, uHTS; Nuclear receptor subfamily 1 group D member 1 (Homo sapiens), P20393; actives 0.79% (n = 370,000); Rev-erbα–FITC-DNA binding, 90 min; activity, % at 10 µM;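 active = activity above about 14%, limit read from the data; passing the limit was not always enough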;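 also: 0% = DMSO wells with 35 nM protein and 100% = DMSO wells with 750 nM protein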
MC4R antagonist: MC4R antagonists of cAMP signaling, primary screen, cell-based, TR-FRET, antagonist arm of biased-ligand search; Melanocortin receptor 4 (Homo sapiens), P32245; MC4R-expressing cells, MTII-stimulated cAMP, LANCE TR-FRET; inhibition, % at 6.5 µM; actives 0.48% (n = 360,000); AID 540295, 2011;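 active = inhibition above its plate's cutoff, the mean of tested wells on that plate plus 3 SD, cut at about 29% in these data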;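 also: 0% = Melanotan II alone and 100% = Melanotan II plus saturating MCL0020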
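material = U2OS cells stably expressing human melanocortin 4 receptor (MC4R) | also added = Melanotan II challenge | dosing = single nominal compound dose of 6.5 µM | detection = TR-FRET with Eu-cAMP and labeled anti-cAMP, 671 nm | replication = singlicate | timing = compound 30 min, challenge 1 h, detection 1 h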
PG9 Ab binder: binders of HIV-1 gp120 antibody PG9, primary screen, biochemical, TR-FRET | HIV-1 gp120 / PG9 antibody interaction | TR-FRET gp120-PG9 antibody binding | inhibition, % at 6.7 µM | actives 0.43% (n = 360,000); in the data active = inhibition above about 8.5%
NTR1 agonist: agonists of human NTR1, primary screen, imaging, U2OS cells, beta-arrestin-GFP, high content; actives 0.17% (n = 330,000); activation, % at 20 µM; NTR1-U2OS beta-arrestin-GFP spot imaging, agonist mode;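 active = activation at or above 40% of the spot to cytoplasm intensity ratio, with at least 20 cells analyzed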;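 also: 0% = DMSO without peptide and 100% = 100 nM NTR1 peptide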
cAMP nonselect: nonselective cAMP signaling inhibitors, parental cells, counter-screen for MC4R biased antagonist project, cell-based, TR-FRET, U2OS, forskolin, triplicate; shares compounds with MC4R antagonist; LANCE TR-FRET; actives 26% (n = 1,600); AID 602193, 2012; inhibition, % at 6.5 µM;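 active = mean inhibition over triplicates above the low-control well mean plus 3 SD, set per campaign, cut at about 13% in these data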;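 also: signal is single emission at 671 nm which falls as cellular cAMP rises; 0% = forskolin-stimulated wells and 100% = buffer without forskolin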
MC4R antag conf: MC4R cAMP antagonists, retest, confirmation, cell-based, TR-FRET; shares compounds with MC4R antagonist; MC4R-expressing cells, MTII-stimulated cAMP; inhibition, % at 6.5 µM; actives 27% (n = 1,600); in the data active = inhibition above about 29%;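 also: 0% = agonist stimulated wells alone and 100% = agonist stimulated wells plus saturating reference antagonist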
MC4R barr ag: MC4R beta-arrestin agonists, retest, confirmation, cell-based, luminescence, U2OS; activation, % at 8.9 µM; actives 31% (n = 2,400); shares compounds with MC4R ag barr; U2OS MC4R beta-arrestin recruitment; scaled DMSO 0%, Melanotan II 100%; AID 602192, 2012;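 active = mean activation across replicates above the hit cutoff set in the earlier primary screen, cut at about 8% in these data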
MOR-DOR barr ag: agonists of MOR-DOR heterodimerization, counter-screen for MC4R biased agonist project, cell-based, luminescence; activation, % at 9.2 µM; shares compounds with MC4R ag barr; U2OS PathHunter beta-arrestin, beta-gal luminescence; percent of deltorphin B response, DMSO zero; actives 5.8% (n = 2,400);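 active = mean activation across replicates exceeds the hit threshold derived in the earlier primary screen, cut at about 18% in these data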;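 also: 100% = deltorphin B at 0.9 µM final and 0% = DMSO alone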
* hit, by the source's call; . = no result shown. In the library only some 2.5% were active in any assay of this set; here they are far more common.

SMILES	MC4R ag barr	Rev-erbA mod	MC4R antagonist	PG9 Ab binder	NTR1 agonist	cAMP nonselect	MC4R antag conf	MC4R barr ag	MOR-DOR barr ag
CCCCOCCCNC(=O)C[C@H]1C(=O)N(Cc2ccc(OC)cc2)C2=CCCC[C@@]21C(=O)OCC	.	4.3	.	.	.	.	.	.	.
CC(C)c1ccc(NC(=O)Nc2nc(C(N)CCc3ccccc3)cs2)cc1 (stereo unspecified)	-1.4	-0.6	23.8	0.2	.	.	.	.	.
COc1ccc(OC)c(NC(=O)CCN2C(=O)c3cccc([N+](=O)[O-])c3C2=O)c1	-1.4	-3.0	41.5*	0.1	0.1	13.0	27.4	.	.
N#Cc1c(-c2ccccc2)nc(SCC(=O)Nc2ccccc2F)[nH]c1=O	-0.7	2.7	20.8	2.8	.	.	.	.	.
Nc1nnc(-c2ccc(Cl)cc2Cl)s1	-1.8	-6.7	30.1*	-1.8	0.9	2.3	1.7	.	.
COc1ccc2oc(=O)c(-c3csc(Nc4cccc(O)c4)n3)cc2c1	13.2*	7.5	30.1*	-2.5	8.9	5.0	1.8	27.9*	4.5
CN1CCc2c(sc3c2C(=O)NC(c2cccc(OC(=O)c4cccs4)c2)N3)C1 (stereo unspecified)	-0.8	-0.4	-3.0	-1.7	-2.7	.	.	.	.
O=C(Nc1ccccc1-c1nc2ccccc2[nH]1)c1ccc(N2C(=O)CCC2=O)cc1	10.3*	14.5	35.3*	1.4	20.3	-0.9	26.8	2.3	10.1
CN[C@H]1C[C@H]2c3[nH]c4c(-c5ccccc5)cccc4c3CCN2C[C@H]1[C@H](C)O	.	-3.6	.	-1.2	.	.	.	.	.
O=C(Nc1ccc2nc(SCc3ccc(Cl)cc3)sc2c1)c1ccccc1C(=O)N1CCOCC1	10.0*	1.9	63.6*	0.6	29.1	29.7*	66.5*	24.3*	16.9
CCCCC(CC)CO (stereo unspecified)	0.0	4.5	3.8	-0.1	8.3	.	.	.	.
O=C1C2C(c3ccccc3)(C(=O)N1c1ccc(Cl)cc1)C2(c1ccccc1)c1ccccc1 (stereo unspecified)	0.7	2.0	38.0*	0.6	0.3	-6.9	-6.3	.	.
O=C(/C=C/c1ccc2c(c1)OCO2)N1CCN(c2ccc(Cl)cc2)CC1	13.0*	3.8	28.6*	-2.7	3.5	-2.9	-16.6	2.0	4.2
CCCCCCCCCCCCCCCC[N+](C)(C)Cc1ccc(F)cc1	16.2*	-1.4	41.7*	-1.6	.	-1.1	31.9*	31.1*	13.3
Cn1cccc1C(=O)N1CCN(S(=O)(=O)c2ccc(Cl)s2)CC1	.	-2.7	.	.	.	.	.	.	.
Cc1nnc(-c2cccc(Br)c2)c2cn(-c3cccc(Br)c3)nc12	13.1*	-3.8	32.7*	-2.2	1.5	5.3	29.4*	5.6	5.3
O[C@H](COc1cccc(F)c1)CN1CCC(C(O)(c2ccccc2)c2ccccc2)CC1	.	9.9	.	.	.	.	.	.	.
CCc1nnc(NS(=O)(=O)c2ccc(NC(=S)NC(=O)/C=C/c3ccc(C(C)C)cc3)cc2)s1	24.3*	.	29.1*	.	5.3	-2.4	-5.7	0.8	0.9
CCOC(=O)C1=CCN(S(=O)(=O)c2cccc(Cl)c2)C1c1cccc(Cl)c1 (stereo unspecified)	.	-5.6	.	1.1	.	.	.	.	.
CC(C)C[C@H]1COc2cc(N3CCSCC3)ccc2S(=O)(=O)N1C	.	5.1	.	.	.	.	.	.	.
CC(=O)c1ccc(N2CCN(S(=O)(=O)c3ccc4ccccc4c3)CC2)cc1	0.5	-4.3	6.7	1.3	-2.0	.	.	.	.

Bioassay records: PubChem BioAssay, several laboratories
